Screening results: PubChem BioAssay, several laboratories
Compounds with a hit are over-represented: about 1.9% of the library has one in this group of screens.
PP5 inh = blocks human protein phosphatase 5 activity | 320,000 tested, 0.18% active | purified PP5c, OMFP substrate fluorescence | inhibition, % at 6.7 µM | P53041 | AID 1987;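 active means inhibition above the campaign's mean inhibition across all tested compounds plus 3 SD, cut at about 9.5% in these data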;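 further: 0% = DMSO only and 100% = 100 µM cantharidin control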
STEP inh = inhibitors of human striatal-enriched phosphatase STEP. inhibition, % at 20 µM. recombinant STEP, OMFP fluorogenic substrate, fluorescence. AID 588621. P54829. 360,000 tested, 0.25% active;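 active means inhibition at 20 µM, scaled per plate between control wells, above about 37%, limit read from the data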;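 further: 0% = DMSO with enzyme and substrate and 100% = substrate only without enzyme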
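material = STEP tyrosine phosphatase | reagent = fluorogenic phosphatase substrate OMFP at 25 µM final | doses = single compound dose of 20 µM, 1% DMSO final | schedule = 20 min reaction, room temperature, in the dark | measured by = fluorescence, 480/540 nm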
PP1 inh = blocks human PP1-alpha phosphatase, a PP5 counter-screen. inhibition, % at 6.7 µM. 320,000 tested, 0.9% active. P62136. purified PP1alpha, OMFP fluorescence. AID 2235;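 active means inhibition above the mean inhibition of all tested compounds plus 3 SD, computed separately for each screening campaign, cut at about 15% in these data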
Target sequence (P62136 whole entry, looked up): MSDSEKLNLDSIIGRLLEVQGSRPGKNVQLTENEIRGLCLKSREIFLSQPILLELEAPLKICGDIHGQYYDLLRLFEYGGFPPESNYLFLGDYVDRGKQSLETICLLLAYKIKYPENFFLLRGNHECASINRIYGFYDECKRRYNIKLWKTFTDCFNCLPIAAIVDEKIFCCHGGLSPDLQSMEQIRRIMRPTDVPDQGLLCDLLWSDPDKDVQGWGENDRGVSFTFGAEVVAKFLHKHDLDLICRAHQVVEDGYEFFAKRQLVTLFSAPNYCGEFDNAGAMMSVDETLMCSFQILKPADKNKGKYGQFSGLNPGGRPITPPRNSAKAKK
Scp1 inh = blocks human Scp-1 phosphatase activity; 340,000 tested, 0.88% active; Q9GZU7; inhibition, % at 20 µM; Recombinant Scp1, phosphopeptide, malachite green phosphate absorbance;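 active means inhibition above about 50% at 20 µM, limit read from the data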;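 further: plate controls were DMSO wells with enzyme for no effect and wells lacking enzyme for full effect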
Target sequence (Q9GZU7 76-261 limits assumed): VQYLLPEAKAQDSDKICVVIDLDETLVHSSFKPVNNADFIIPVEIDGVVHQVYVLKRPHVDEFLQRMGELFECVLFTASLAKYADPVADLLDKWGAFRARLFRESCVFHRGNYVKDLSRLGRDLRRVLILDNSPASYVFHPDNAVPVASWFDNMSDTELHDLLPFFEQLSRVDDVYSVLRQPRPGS
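Material: truncated SCP-1 phosphatase (76-261aa) / Buffer or medium: 50 mM Tris acetate pH 5.5, 0.005% Tween-20, 10 mM MgCl2 / Compound dosing: one concentration, 20 µM, with 1.0% DMSO / Incubation: 45 min room-temperature reaction, 5 min colour, 30 min stabiliser / Detection: colorimetric free-phosphate detection, absorbance 630 nm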
LMPTP block = LMPTP (human) inhibition; 360,000 tested, 0.22% active; P24666; AID 651560; inhibition, % at 20 µM; recombinant LMPTP-A, OMFP fluorogenic substrate, fluorescence intensity;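 active means compounds that cut the enzyme signal by at least half of the control window in the single-dose screen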;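 further: plate controls were DMSO wells with enzyme plus substrate for no effect and substrate without enzyme for full effect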
Target sequence (P24666 whole entry, looked up): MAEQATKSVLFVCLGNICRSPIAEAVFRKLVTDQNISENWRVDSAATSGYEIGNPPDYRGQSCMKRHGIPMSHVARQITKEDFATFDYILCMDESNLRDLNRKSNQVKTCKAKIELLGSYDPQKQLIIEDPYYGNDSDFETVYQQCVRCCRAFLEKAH
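Test system – LMPTP-A phosphatase enzyme · Quantity – 0.625 nM LMPTP-A final · Reagent – OMFP substrate, 400 µM final · Dosing – one test concentration per compound, 20 µM, with 3% DMSO overall · Timing – 50 min enzyme reaction at room temperature, protected from light · Detection – fluorescence intensity · Controls – substrate-only low control, DMSO enzyme-plus-substrate high control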
* marks the source's active call; other numbers are inactive results; · = no result shown; ! = not confirmed by another sample.

SMILES	PP5 inh	STEP inh	PP1 inh	Scp1 inh	LMPTP block
O=C(COc1ccccc1C(=O)N/N=C\c1ccc(O)c(O)c1)N/N=C/c1ccc(O)c(O)c1	3.9	-2.4	2.8	61.4*	10.8
O=C(NCCN1CCCC1)c1ccc(Cn2c(=S)[nH]c3cc4c(cc3c2=O)OCO4)cc1	3.3	3.7	8.2	0.4	54.3*
CN(CCC#N)C(=O)COC(=O)/C=C/c1ccc2c(c1)OCO2	0.4	-1.0	1.0	-4.7	1.4
O=C(CSC(=S)N1CCCC1)N1CCN(S(=O)(=O)c2cccc(F)c2)CC1	0.3	1.1	-0.7	1.8	0.4
CC(C)CC1Nc2ncnc(N3CCN(c4ccccn4)CC3)c2N(Cc2ccc(Br)cc2)C1=O (stereo not drawn)	2.2	0.5	16.6*	0.6	2.0
Oc1c(Cl)cc(Cl)cc1Sc1cc(Cl)cc(Cl)c1O	9.2	·	39.6*	·	·
COc1ccc(-c2nn(-c3ccccc3)cc2/C=C2/SC(=S)N(CCC(=O)O)C2=O)c(C)c1	3.2	2.0	8.1	-2.0	7.3
O=C(Nc1nc(-c2ccccn2)cs1)c1ccco1	0.1	4.0	15.8*	-4.7	5.7
N#Cc1cn(-c2ccccc2)nc1-c1ccco1	-2.2	2.1	4.5	-11.2	0.5
CCOC(=O)c1ccc(NS(=O)(=O)CC)cc1	1.2	-0.8	-3.7	-9.5	-2.0
CC(C)Cc1nnc(NC(=O)Cc2cccs2)s1	-1.3	9.8	2.3	18.9	5.5
COc1ccc2nc(NC(=O)c3ccoc3C)sc2c1	0.4	-1.1	2.2	-6.1	1.6
C[c-]1[c-](C)[c-](C)[c-](C)[c-]1C.[Fe].c1cc2nccc(N3CCCC3)[c-]2c1 (stereo not drawn)	2.5	76.6*	-0.2	68.5*!	71.0*
COc1ccccc1C1C(C(=O)c2cc3ccccc3o2)=C(O)C(=O)N1c1cc(C)on1 (stereo not drawn)	-1.6	5.1	19.9*	-13.6	3.9
Cc1cccc(NC(=O)CSc2nnc(-c3ccco3)c(-c3ccco3)n2)c1C	2.0	5.6	8.5	62.7*	25.3
COc1ccc(OC)c(N2Cc3cc(C)c(C)cc3C2)c1	2.1	5.5	16.8*	-4.0	2.8
CC1CCc2c(sc(NC(=O)C3c4ccccc4Oc4ccccc43)c2C(N)=O)C1 (stereo not drawn)	0.4	2.6	4.3	-3.9	0.6
O=C(Nc1ccc2c(c1)OCCO2)C(C1CC1)n1c(=O)c(-c2cc3ccccc3[nH]2)nc2ccccc21 (stereo not drawn)	·	·	·	·	4.8
Cc1cccc(OCCn2ccnc2)c1	-0.7	-4.3	-2.1	-3.7	-1.6
CC1(/[N+]([O-])=C/c2ccc(Cl)cc2Cl)CCCCC1=O (stereo not drawn)	-1.4	-1.4	-9.0	5.3	-0.2
NC(N)=N/N=C/c1ccc(OCc2ccccc2Cl)cc1	3.8	18.7	16.7*	6.0	3.8
CN(C)NC1=CC(=[N+]2CCCC2)CC(C)(C)C1	0.0	-0.8	-3.2	-3.0	-0.9
COc1ccc(S(=O)(=O)N2CCCC2)cc1OC	0.8	1.4	-2.8	0.3	0.0
Cc1cc(S(=O)(=O)Nc2cc(C)c(O)c(C)c2)c(C)s1	4.4	-1.8	-0.9	-4.4	0.5
CCN(C(=O)c1ccccc1)c1ccc([N+](=O)[O-])cc1	-3.1	0.2	0.2	0.0	-0.9
SMILES	PP5 inh	STEP inh	PP1 inh	Scp1 inh	LMPTP block
S=C(Nc1ccc2c(c1)OCO2)N1CCN(Cc2ccco2)CC1	-1.5	-2.8	0.4	6.4	0.2
CCN(CC)CCCn1c(=S)[nH]c2cc(Cl)ccc2c1=O	1.2	2.5	-2.0	-9.7	-1.1
CCOC(=O)Cn1nc(C)n(-c2cccc(Cl)c2)c1=O	1.2	-0.4	-2.6	-4.2	-1.0
O=C(O)c1ccccc1/C=N/NC(=O)c1cc(-c2ccco2)nc2ccccc12	-1.1	5.2	8.2	77.2*	32.9
Cn1c(N)c(C(=O)COC(=O)c2cc(-c3ccco3)nc3ccccc23)c(=O)n(Cc2ccccc2)c1=O	3.4	·	30.0*	·	·
O=C1NC(c2cccc3ccccc23)Nc2ccccc21 (stereo not drawn)	·	-3.0	·	-0.3	-1.5
Cc1c(/C=N/NC(=O)c2cc(Br)ccc2O)c(=O)n(C)c(=O)n1C	2.4	1.4	0.0	-6.4	-1.8
O=C(N/N=C/c1cc(Cl)cc([N+](=O)[O-])c1O)c1ccc2c(c1)OCO2	-6.3	99.4*	8.2	99.2*	60.1*
CCOC(=O)N1CCC(NC(=O)C2CCCN(c3nc4ccccc4o3)C2)CC1 (stereo not drawn)	-0.5	1.2	-0.4	-6.5	0.0
CCn1c(=O)n(CC)c2cc(N3CCCC3)c(NC(=O)c3ccccc3C)cc21	-1.2	0.5	-0.3	-2.5	-0.3
O=C(O)CCCC(=O)Nc1ccc(Cl)cc1	0.2	0.5	-0.5	-0.9	0.7
N=c1c2c(-c3ccccc3)c(-c3ccccc3)n(Cc3ccccc3)c2ncn1CCCn1ccnc1	2.4	2.7	15.3*	29.5	57.0*
O=C(NCCC1=CCCCC1)c1c(O)nc2ccccn2c1=O	2.2	2.0	15.4*	0.3	4.1
CCN(CC)C(=O)CC(c1cc(OC)c(OC)c(OC)c1)c1c(OC)cc(OC)c2c(-c3ccccc3)cc(=O)oc12 (stereo not drawn)	6.8	2.8	0.3	71.1*	17.5
COc1ccc(N=C2S/C(=C\c3ccc(N4CCOCC4)o3)C(=O)N2CCc2c[nH]c3ccccc23)cc1	1.7	-27.1	-2.0	·	4.3
COc1cccc2cc(C(C)N(CCCN3CCOCC3)C(=S)Nc3ccc(C)cc3)oc12 (stereo not drawn)	0.3	2.0	-0.1	-9.0	-2.5
CCCCCCCC(=O)Nc1ccc(C(=O)N/N=C/c2cccc([N+](=O)[O-])c2)cc1	2.1	23.9	2.6	96.2*	-0.5
Cc1ccccc1COc1ccc(/C(O)=C2/C(=O)C(=O)N(CCCn3ccnc3)C2c2ccco2)cc1 (stereo not drawn)	2.6	-2.1	17.5*	-10.7	14.6
CC(C)c1ccc(C2CC(=O)c3cnc(N4CCc5ccccc5C4)nc3C2)cc1 (stereo not drawn)	1.6	2.5	4.4	1.0	1.0
COc1ccc(NC(=O)CCCCCN2C(=O)c3ccccc3C2=O)c(OC)c1	3.2	1.3	2.4	-7.3	-0.4
O=C(CSc1nnc(SCc2cccc3ccccc23)s1)N/N=C/C=C/c1ccccc1[N+](=O)[O-]	1.3	1.7	16.1*	-5.7	1.3
O=C(COC(=O)c1ccc(NS(=O)(=O)c2cccs2)cc1)NCc1ccco1	-0.8	29.9	13.4	91.9*	49.6
COc1cc(/C=C2/C(=O)NN(c3ccc(Cl)cc3)C2=O)cc(Br)c1O	4.1	83.2*	1.8	35.0	65.3*
COc1ccc(Cc2nnc(NC(=O)Cc3cccs3)s2)cc1OC	4.8	8.7	0.8	69.9*	17.2
CC(=O)Nc1ccc(C(=O)OCc2ccc(Cl)c(Cl)c2)cc1	4.9	-3.3	-0.8	-9.6	2.8
Cc1cc(C(=O)O)ccc1-n1c(C)ccc1C	4.1	·	27.4*	·	·
